For test [1], the target named is T1, Serine/threonine-protein kinase Nek1 (Homo sapiens) (UniProt Q96PY6).
T1 sequence (whole entry): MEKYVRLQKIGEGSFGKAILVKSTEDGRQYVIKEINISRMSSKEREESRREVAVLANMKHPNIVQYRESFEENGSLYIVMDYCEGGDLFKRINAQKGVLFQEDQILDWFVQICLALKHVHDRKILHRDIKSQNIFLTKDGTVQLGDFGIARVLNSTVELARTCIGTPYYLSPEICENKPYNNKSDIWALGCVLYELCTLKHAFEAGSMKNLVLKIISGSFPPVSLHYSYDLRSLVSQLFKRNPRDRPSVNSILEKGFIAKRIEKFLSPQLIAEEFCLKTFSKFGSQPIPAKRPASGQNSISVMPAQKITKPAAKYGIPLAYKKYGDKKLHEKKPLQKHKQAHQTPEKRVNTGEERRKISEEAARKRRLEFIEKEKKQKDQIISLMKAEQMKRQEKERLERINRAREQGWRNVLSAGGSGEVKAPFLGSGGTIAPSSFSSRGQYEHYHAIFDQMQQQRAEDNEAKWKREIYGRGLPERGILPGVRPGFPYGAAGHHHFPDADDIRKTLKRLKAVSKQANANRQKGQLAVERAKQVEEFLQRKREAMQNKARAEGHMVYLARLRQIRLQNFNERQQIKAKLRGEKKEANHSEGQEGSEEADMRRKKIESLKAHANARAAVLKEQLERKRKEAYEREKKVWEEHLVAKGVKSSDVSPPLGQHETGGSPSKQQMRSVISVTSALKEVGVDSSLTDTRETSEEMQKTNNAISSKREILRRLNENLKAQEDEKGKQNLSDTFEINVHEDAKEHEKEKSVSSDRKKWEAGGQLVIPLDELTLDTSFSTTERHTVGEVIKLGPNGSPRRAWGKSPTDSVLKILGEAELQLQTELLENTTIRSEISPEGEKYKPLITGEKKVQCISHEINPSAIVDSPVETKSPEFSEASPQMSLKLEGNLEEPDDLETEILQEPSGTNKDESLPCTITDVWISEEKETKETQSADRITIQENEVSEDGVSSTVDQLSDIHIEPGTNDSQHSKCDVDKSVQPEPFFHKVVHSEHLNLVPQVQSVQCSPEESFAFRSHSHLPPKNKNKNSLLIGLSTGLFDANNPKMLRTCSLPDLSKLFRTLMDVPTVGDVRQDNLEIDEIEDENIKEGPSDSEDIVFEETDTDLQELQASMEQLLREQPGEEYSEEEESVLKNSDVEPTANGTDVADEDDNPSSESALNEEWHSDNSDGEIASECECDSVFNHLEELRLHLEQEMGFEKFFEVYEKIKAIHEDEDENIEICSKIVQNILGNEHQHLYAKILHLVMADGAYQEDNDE
As to the kind of experiment: Inhibition of human recombinant NEK1 (1 to 505 residues) assessed as residual activity at 1 uM using RLGRDKYKTLRQIRQ as substrate incubated for 40 mins in presence of [gamma-33P]-ATP by radiometric scintillation counting assay relative to control. Summed up:
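Eurofins KinaseProfiler radiometric panel, compound at 1 μM, ATP at 10 μM or within 15 μM of apparent Km. For Nek1 (1−505): 8 mM MOPS pH 7.0, 0.2 mM EDTA, 250 μM peptide, 10 mM Mg acetate, [γ-33P]-ATP, 40 min at room temperature. Stopped with 0.5% phosphoric acid, filtermat spotting, scintillation counting. Mean of two independent experiments.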

Test [2] has as its target T2, Serine/threonine-protein kinase Nek1 (Homo sapiens, UniProt Q96PY6).
T2 sequence (Q96PY6 whole entry): T1 sequence (whole entry)
As to the kind of experiment: Inhibition of human recombinant NEK1 (1 to 505 residues) using ULight-p70 S6K peptide as substrate incubated for 30 mins by LANCE Ultra TR-FRET assay. The essentials:
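Recombinant human Nek1 (1−505, 0.02 nM) in 50 mM HEPES pH 7.5, 1 mM EGTA, 10 mM MgCl2, 0.2 mM DTT, 0.01% Tween20, with 50 nM ULight-p70 S6K peptide and 60 μM ATP, 30 min at 22 °C. Stopped with EDTA plus Eu anti-phospho antibody, 1 h signal development. Ten half-log concentrations from 30 μM (10 μM for some) to 1 nM. Mean of two experiments.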
For orientation: Time-resolved FRET reads energy transfer from a long-lived donor to a nearby acceptor.

Test [3] has as its target T2, Serine/threonine-protein kinase Nek1. As to the kind of experiment: Inhibition of human recombinant NEK1 (1 to 505 residues) using RLGRDKYKTLRQIRQ as substrate incubated for 40 mins in presence of [gamma-33P]-ATP by radiometric scintillation counting assay. The essentials: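 Eurofins IC50Profiler radiometric assay on recombinant human Nek1 (1−505), ATP at 10 μM or 90 μM (near Km). Nine concentrations at half-log steps from 10 μM to 1 nM, with vehicle controls. IC50 and 95% CI obtained by four-parameter nonlinear regression. Mean of two independent experiments.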

With `O=S(=O)(N[C@H](CO)Cc1c[nH]c2ccccc12)c1ccc(-c2ccnc3[nH]ccc23)cc1`, the Activity in test [1] worked out at 19%. In addition, in test [2], the half-inhibitory concentration (IC50) is 0.99 µM.

Regarding `O=S(=O)(N[C@@H](CO)Cc1ccccc1)c1ccc(-c2ccnc3[nH]ccc23)cc1`, the Activity in test [1] was 16%. For the same compound, the IC50 in test [2] was 1.3 µM.

For the compound `O=S(=O)(NCCN1CCOCC1)c1ccc(-c2ccnc3[nH]ccc23)cc1`, the Activity in test [1] was determined as 51%. The half-maximal inhibitory concentration (IC50) in test [2] is 27 µM.

Turning to `CC(C)(O)CNS(=O)(=O)c1ccc(-c2ccnc3[nH]ccc23)cc1`, the Activity in test [1] amounted to 32%. For the same compound, in test [2], the concentration for half-maximal inhibition (IC50) came to 5.8 µM.

For `CN(C)CCNS(=O)(=O)c1ccc(-c2ccnc3[nH]ccc23)cc1`, the IC50 was found to be 4.3 µM in test [3] and 7.1 µM in test [2]. Besides, the Activity in test [1] was 37%.

Take `CN(CCO)S(=O)(=O)c1ccc(-c2ccnc3[nH]ccc23)cc1`: the Activity in test [1] was found to be 46%. In test [2], the IC50 was 2.7 µM.

With `CN1CCN(S(=O)(=O)c2ccc(-c3ccnc4[nH]ccc34)cc2)CC1`, the Activity in test [1] worked out at 45%. The IC50 in test [2] is more than 10 µM.

With `O=C(NCCO)c1ccc(-c2ccnc3[nH]ccc23)cc1`, the Activity in test [1] stood at 89%. For the same compound, in test [2], the IC50 worked out at 29 µM.

Regarding `O=S(=O)(NCCO)c1ccc(-c2ccnc3[nH]ccc23)cc1`, the 50% inhibitory concentration (IC50) in test [3] turned out to be 2 µM; in test [2] it was 3.2 µM. Further, the Activity in test [1] stood at 12%.

Take `O=C(O)[C@H](Cc1ccccc1)NS(=O)(=O)c1ccc(-c2ccnc3[nH]ccc23)cc1`: the Activity in test [1] was 94%.

In the case of `O=S(=O)(NCCN1CCCCC1)c1ccc(-c2ccnc3[nH]ccc23)cc1`, the Activity in test [1] turned out to be 37%. The IC50 in test [2] turned out to be 6.6 µM.

Turning to `COCCNS(=O)(=O)c1ccc(-c2ccnc3[nH]ccc23)cc1`, in test [1], the Activity worked out at 44%. Also, the IC50 in test [2] is more than 30 µM.

For the compound `CC(=O)OCCNS(=O)(=O)c1ccc(-c2ccnc3[nH]ccc23)cc1`, the Activity in test [1] is 49%. The 50% inhibitory concentration (IC50) in test [2] worked out at 8.8 µM.

`CC(C)(C)OC(=O)NCCNS(=O)(=O)c1ccc(-c2ccnc3[nH]ccc23)cc1`: in test [1], the Activity worked out at 49%.

Take `CCN(CC)CCNS(=O)(=O)c1ccc(-c2ccnc3[nH]ccc23)cc1`: the Activity in test [1] came out at 68%. Also, the IC50 in test [2] amounted to 10 µM.

`O=S(=O)(N[C@H](CO)Cc1ccccc1)c1ccc(-c2ccnc3[nH]ccc23)cc1`: the Activity in test [1] worked out at 19%. The IC50 in test [2] was found to be 1.9 µM.

For `O=S(=O)(N[C@H](CO)Cc1ccc(O)cc1)c1ccc(-c2ccnc3[nH]ccc23)cc1`, the Activity in test [1] was 33%. Besides, the IC50 in test [2] came out at 2 µM.

`O=S(=O)(N[C@@H](CO)Cc1ccc(O)cc1)c1ccc(-c2ccnc3[nH]ccc23)cc1`: the Activity in test [1] was found to be 25%. Moreover, in test [2], the 50% inhibitory concentration (IC50) was 1.6 µM.

The IC50 is the midpoint of a concentration-inhibition curve.

The record behind these values is ChEMBL document CHEMBL5154713, “Illuminating a Dark Kinase: Structure-Guided Design, Synthesis, and Evaluation of a Potent Nek1 Inhibitor and Its Effects on the Embryonic Zebrafish Pronephros” (J Med Chem, 2022).
